Assay results: ChEMBL document CHEMBL4196009, “Novel vitexin-inspired scaffold against leukemia” (Eur J Med Chem, 2018)

How the values were obtained:
UoC-B1 = experiment: Antiproliferative activity against human UOCB1 cells after 72 hrs by CelTiter-Glo assay; type: functional, cell-based; conditions: UoC-B1, 72 h
SUP-B15 [1] = experiment: Antiproliferative activity against human SUP-B15 cells after 72 hrs by CelTiter-Glo assay; type: functional, cell-based; conditions: SUP-B15, 72 h
HepG2 = experiment: Antiproliferative activity against human HepG2 cells after 72 hrs by CelTiter-Glo assay; type: functional, cell-based; conditions: HepG2, 72 h
KOPN-8 [2] = experiment: Antiproliferative activity against human KOPN8 cells after 72 hrs by CelTiter-Glo assay; type: functional, cell-based; conditions: KOPN-8, 72 h
SEM cells = experiment: Antiproliferative activity against human SEM cells after 72 hrs by CelTiter-Glo assay; type: functional, cell-based
THLE-2 = experiment: Antiproliferative activity against human THLE2 cells after 72 hrs by CelTiter-Glo assay; type: cell-based; conditions: THLE-2, 72 h
BJ = experiment: Antiproliferative activity against human BJ cells after 72 hrs by CelTiter-Glo assay; type: cell-based
MDA-MB-231 [3] = experiment: Cell cycle arrest in human MDA-MB-231 cells assessed as accumulation at G0/G1 phase at 20 uM after 24 hrs by propidium iodide staining-based flow cytometry (reference value: 70.47%); type: functional
MDA-MB-231 [4] = experiment: Cell cycle arrest in human MDA-MB-231 cells assessed as accumulation at G2/M phase at 20 uM after 24 hrs by propidium iodide staining-based flow cytometry (reference value: 9.38%); type: functional
MDA-MB-231 [5] = experiment: Cell cycle arrest in human MDA-MB-231 cells assessed as accumulation at S phase at 20 uM after 24 hrs by propidium iodide staining-based flow cytometry (reference value: 20.15%); type: functional
KOPN-8 [6] = experiment: Induction of apoptosis in human KOPN8 cells assessed as viable cells at 10 uM after 24 hrs by Annexin V-FITC/propidium iodide staining-based flow cytometry (reference value: 85.2%); type: functional; conditions: KOPN-8, 24 h, read-out: Activity
Procedure, shortened: (§1)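 KOPN-8 cells were treated for 24 h, with a DMSO vehicle control and a staurosporine positive control. Cells were stained with FITC-Annexin V and propidium iodide and analysed by flow cytometry. Quadrant gating separated viable, early apoptotic, late apoptotic (Q2) and necrotic populations.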

KOPN-8 [7] = experiment: Cell cycle arrest in human KOPN8 cells assessed as accumulation at G2/M phase at 10 uM after 24 hrs by propidium iodide staining-based flow cytometry (reference value: 9.67%); type: functional
Procedure, shortened: (§2)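 KOPN-8 cells treated 24 h alongside a DMSO vehicle and a staurosporine (2.0 µM) positive control. Apoptosis was scored by FITC Annexin V / propidium iodide flow cytometry with quadrant gating (early, late apoptotic). DNA content was measured by PI staining to give the percentage of cells in G0/G1, S and G2/M. Groups were compared by t-test; error bars are SD.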

KOPN-8 [8] = experiment: Induction of apoptosis in human KOPN8 cells assessed as necrotic cells at 10 uM after 24 hrs by Annexin V-FITC/propidium iodide staining-based flow cytometry (reference value: 0.2%); type: functional; procedure, shortened: as §1
KOPN-8 [9] = experiment: Induction of apoptosis in human KOPN8 cells assessed as late apoptotic cells at 10 uM after 24 hrs by Annexin V-FITC/propidium iodide staining-based flow cytometry (reference value: 9.5%); type: functional; procedure, shortened: as §1
SUP-B15 [10] = experiment: Induction of apoptosis in human SUP-B15 cells assessed as early apoptotic cells at 10 uM after 24 hrs by Annexin V-FITC/propidium iodide staining-based flow cytometry (reference value: 0.1%); type: functional
SUP-B15 [11] = experiment: Induction of apoptosis in human SUP-B15 cells assessed as late apoptotic cells at 10 uM after 24 hrs by Annexin V-FITC/propidium iodide staining-based flow cytometry (reference value: 2.2%); type: functional
KOPN-8 [12] = experiment: Cell cycle arrest in human KOPN8 cells assessed as accumulation at G0/G1 phase at 10 uM after 24 hrs by propidium iodide staining-based flow cytometry (reference value: 24.77%); type: functional; procedure, shortened: as §2
KOPN-8 [13] = experiment: Cell cycle arrest in human KOPN8 cells assessed as accumulation at S phase at 10 uM after 24 hrs by propidium iodide staining-based flow cytometry (reference value: 66.56%); type: functional; procedure, shortened: as §2
KOPN-8 [14] = experiment: Induction of apoptosis in human KOPN8 cells assessed as early apoptotic cells at 10 uM after 24 hrs by Annexin V-FITC/propidium iodide staining-based flow cytometry (reference value: 0.1%); type: functional; procedure, shortened: as §2
SUP-B15 [15] = experiment: Induction of apoptosis in human SUP-B15 cells assessed as necrotic cells at 10 uM after 24 hrs by Annexin V-FITC/propidium iodide staining-based flow cytometry (reference value: 9.2%); type: functional
SUP-B15 [16] = experiment: Induction of apoptosis in human SUP-B15 cells assessed as viable cells at 10 uM after 24 hrs by Annexin V-FITC/propidium iodide staining-based flow cytometry (reference value: 82.8%); type: functional; conditions: SUP-B15, 24 h, read-out: Activity
KOPN-8 [17] = experiment: Cell cycle arrest in human KOPN8 cells assessed as accumulation at G0/G1 phase at 2 uM after 24 hrs by propidium iodide staining-based flow cytometry (reference value: 24.77%); type: functional
SUP-B15 [18] = experiment: Induction of apoptosis in human SUP-B15 cells assessed as necrotic cells at 2 uM after 24 hrs by Annexin V-FITC/propidium iodide staining-based flow cytometry (reference value: 9.2%); type: functional
KOPN-8 [19] = experiment: Induction of apoptosis in human KOPN8 cells assessed as late apoptotic cells at 2 uM after 24 hrs by Annexin V-FITC/propidium iodide staining-based flow cytometry (reference value: 9.5%); type: functional
SUP-B15 [20] = experiment: Induction of apoptosis in human SUP-B15 cells assessed as late apoptotic cells at 2 uM after 24 hrs by Annexin V-FITC/propidium iodide staining-based flow cytometry (reference value: 2.2%); type: functional
SUP-B15 [21] = experiment: Induction of apoptosis in human SUP-B15 cells assessed as early apoptotic cells at 2 uM after 24 hrs by Annexin V-FITC/propidium iodide staining-based flow cytometry (reference value: 0.1%); type: functional
KOPN-8 [22] = experiment: Cell cycle arrest in human KOPN8 cells assessed as accumulation at G2/M phase at 2 uM after 24 hrs by propidium iodide staining-based flow cytometry (reference value: 9.67%); type: functional
KOPN-8 [23] = experiment: Cell cycle arrest in human KOPN8 cells assessed as accumulation at S phase at 2 uM after 24 hrs by propidium iodide staining-based flow cytometry (reference value: 66.56%); type: functional
KOPN-8 [24] = experiment: Induction of apoptosis in human KOPN8 cells assessed as viable cells at 2 uM after 24 hrs by Annexin V-FITC/propidium iodide staining-based flow cytometry (reference value: 85.2%); type: functional; conditions: KOPN-8, 24 h, read-out: Activity
MDA-MB-231 [25] = experiment: Cell cycle arrest in human MDA-MB-231 cells assessed as accumulation at G2/M phase at 2.5 uM after 24 hrs by propidium iodide staining-based flow cytometry (reference value: 9.38%); type: functional
KOPN-8 [26] = experiment: Induction of apoptosis in human KOPN8 cells assessed as early apoptotic cells at 2 uM after 24 hrs by Annexin V-FITC/propidium iodide staining-based flow cytometry (reference value: 0.1%); type: functional
KOPN-8 [27] = experiment: Induction of apoptosis in human KOPN8 cells assessed as necrotic cells at 2 uM after 24 hrs by Annexin V-FITC/propidium iodide staining-based flow cytometry (reference value: 0.2%); type: functional
SUP-B15 [28] = experiment: Induction of apoptosis in human SUP-B15 cells assessed as viable cells at 2 uM after 24 hrs by Annexin V-FITC/propidium iodide staining-based flow cytometry (reference value: 82.8%); type: functional; conditions: SUP-B15, 24 h, read-out: Activity
MDA-MB-231 [29] = experiment: Cell cycle arrest in human MDA-MB-231 cells assessed as accumulation at G0/G1 phase at 2.5 uM after 24 hrs by propidium iodide staining-based flow cytometry (reference value: 70.47%); type: functional
MDA-MB-231 [30] = experiment: Cell cycle arrest in human MDA-MB-231 cells assessed as accumulation at S phase at 2.5 uM after 24 hrs by propidium iodide staining-based flow cytometry (reference value: 20.15%); type: functional

O=c1cc(-c2ccc(O)cc2)oc2c([C@@H]3O[C@H](CO)[C@@H](O)[C@H](O)[C@H]3O)c(O)cc(O)c12 [VITEXIN]
EC50 (UoC-B1): > 43.3 µM
EC50 (SUP-B15 [1]): 50.7 µM
EC50 (HepG2): > 43.3 µM
EC50 (KOPN-8 [2]): > 43.3 µM
EC50 (SEM cells): > 43.3 µM
EC50 (THLE-2): 200 µM
EC50 (BJ): > 86.2 µM

COC(=O)c1cc(=O)c2c(OC)cc(OC)cc2n1S(=O)(=O)c1ccc(C)cc1
EC50 (SUP-B15 [1]): 9.7 µM
EC50 (HepG2): > 20 µM
EC50 (KOPN-8 [2]): 6 µM
EC50 (SEM cells): 5.8 µM
EC50 (THLE-2): 149 µM
EC50 (BJ): 139 µM

COc1ccc(-c2c(Br)c(=O)c3c(OC)cc(OC)cc3n2S(=O)(=O)c2ccc(OC)cc2)cc1
Activity (MDA-MB-231 [3]): 70.02%
EC50 (SUP-B15 [1]): 2.92 µM
EC50 (HepG2): > 20 µM
Activity (MDA-MB-231 [4]): 11.79%
EC50 (KOPN-8 [2]): 2.58 µM
EC50 (SEM cells): 1.9 µM
EC50 (THLE-2): 69 µM
EC50 (BJ): 49.7 µM
Activity (MDA-MB-231 [5]): 18.2%

COc1cc(OC)c2c(=O)cc(C(=O)N3CCN(C(=O)OC(C)(C)C)CC3)[nH]c2c1
viability at 10 µM (KOPN-8 [6]): 63.7%
Activity (KOPN-8 [7]): 8.86%
Activity (KOPN-8 [8]): 0.5%
EC50 (SUP-B15 [1]): 3.98 µM
Activity (KOPN-8 [9]): 24.9%
EC50 (HepG2): 11.3 µM
Activity (SUP-B15 [10]): 0%
EC50 (KOPN-8 [2]): 6.73 µM
Activity (SUP-B15 [11]): 3.2%
Activity (KOPN-8 [12]): 29.78%
EC50 (SEM cells): 47 µM
EC50 (THLE-2): 299 µM
Activity (KOPN-8 [13]): 61.36%
EC50 (BJ): 13.8 µM
Activity (KOPN-8 [14]): 0.2%
Activity (SUP-B15 [15]): 11.3%
viability at 10 µM (SUP-B15 [16]): 77.7%

CN[C@@H]1C[C@H]2O[C@@](C)([C@@H]1OC)n1c3ccccc3c3c4c(c5c6ccccc6n2c5c31)C(=O)NC4 [STAUROSPORINE]
Activity (KOPN-8 [17]): 49.55%
Activity (SUP-B15 [18]): 39.4%
Activity (KOPN-8 [19]): 74.4%
Activity (SUP-B15 [20]): 44.2%
Activity (SUP-B15 [21]): 0.2%
Activity (KOPN-8 [22]): 20.08%
Activity (KOPN-8 [23]): 30.37%
viability at 2 µM (KOPN-8 [24]): 0.3%
Activity (MDA-MB-231 [25]): 6.8%
Activity (KOPN-8 [26]): 0.2%
Activity (KOPN-8 [27]): 0.1%
viability at 2 µM (SUP-B15 [28]): 9.8%
Activity (MDA-MB-231 [29]): 50.99%
Activity (MDA-MB-231 [30]): 42.21%

COc1cc(OC)c2c(=O)cc(C(=O)Nc3ccc(Oc4ccc([N+](=O)[O-])cc4)cc3)[nH]c2c1
EC50 (SUP-B15 [1]): 4.3 µM
EC50 (HepG2): > 23 µM
EC50 (KOPN-8 [2]): 20.5 µM
EC50 (SEM cells): 0.48 µM
EC50 (THLE-2): 90 µM
EC50 (BJ): > 23 µM

COC(=O)c1cc(=O)c2cc(NC(=O)Nc3ccc(Cl)c(C(F)(F)F)c3)ccc2[nH]1
EC50 (UoC-B1): > 6.35 µM
viability at 10 µM (KOPN-8 [6]): 80.7%
Activity (KOPN-8 [7]): 11.11%
Activity (KOPN-8 [8]): 0.3%
EC50 (SUP-B15 [1]): > 12.6 µM
Activity (KOPN-8 [9]): 12.3%
EC50 (HepG2): > 6.35 µM
Activity (SUP-B15 [10]): 0.1%
EC50 (KOPN-8 [2]): > 6.35 µM
Activity (SUP-B15 [11]): 9.3%
Activity (KOPN-8 [12]): 40.39%
EC50 (SEM cells): > 6.35 µM
Activity (KOPN-8 [13]): 48.5%
EC50 (BJ): > 12.6 µM
Activity (KOPN-8 [14]): 0.1%
Activity (SUP-B15 [15]): 16.4%
viability at 10 µM (SUP-B15 [16]): 65.5%

COC(=O)c1cc(=O)c2cc(N)ccc2[nH]1
EC50 (UoC-B1): > 33.8 µM
EC50 (SUP-B15 [1]): > 67.2 µM
EC50 (HepG2): > 33.8 µM
EC50 (KOPN-8 [2]): > 33.8 µM
EC50 (SEM cells): > 33.8 µM
EC50 (BJ): > 67.2 µM
